In publication PMC2748801 (Journal of the American Chemical Society, 2009):
Square brackets hold non-standard residues; d marks the D form. Ends that are not written are not given here. Orn = NCCC[C@H](N)C(=O)O; Dab = NCC[C@H](N)C(=O)O; Dap = NC[C@H](N)C(=O)O

How the values were obtained:
[1] = tested on: hairpin from IRES domain IV of HCV (IRES); type: binding; conditions: for Discrimination ratio against IRES RNA: average Kd against other hairpins (RRE, TAR, 16S A-site)/Kd against IRES; for Kd against IRES hairpin (in words): fluorescence anisotropy, 3i and 3j relative to 3d
[2] = Circular dichroism, α-helical content of peptide alone; type: physicochemical; conditions: CD; for helicity (first value): 10 mM H3PO4, 20 °C; for helicity (second value): 50% TFE in 10 mM H3PO4, 20 °C
Summary of the method: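 Far-UV CD spectra of each free peptide, with no RNA, at 20 °C under temperature control, in 10 mM H3PO4 and in 50% TFE in the same buffer. Scans ran 190–250 nm with 1 nm bandwidth, 0.5 nm data pitch, 20 nm/min, 16 s response and 0.1 cm path, averaging three accumulations. α-Helical content was calculated from the spectra.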

Substance | Discrimination ratio against IRES RNA [1] | helicity (first value) [2] | helicity (second value) [2] | Kd against IRES hairpin (in words) [1]
LKKLL[Orn]LLKKLLKLAG [2a] | 2.5 | 13% | 82% | –
LKKLL[Dab]LL[Orn]KLL[Dap]LAG [2m] | 4.9 | 49% | 69% | –
LKKLLKLL[Orn]KLL[Dap]WAG [3h] | 1.6 | 12% | 56% | –
LKKLLKLL[Orn]KLL[Dap]LAG [2k] | 25 | 48% | 61% | –
Ac-LKKLLKLLKKLLKWAG-NH2 [2u] | 14 | 20% | 52% | subnanomolar
LKKLL[Dab]LLKKLLKLAG [2b] | 6.3 | 23% | 63% | –
LKKLL[Dab]WLKKLLKLAG [3a] | 10 | 29% | 55% | –
Ac-LKKLLKWLKKLLKLAG-NH2 [2q] | 15 | 19% | 71% | subnanomolar
LKKLL[Dab]LLKKLLKWAG [3e] | 28 | 39% | 45% | –
LKKLLKLLKKLL[Orn]LAG [2g] | 3.3 | 36% | 53% | –
LKKLLKLLKKLL[Dap]WAG [3g] | 9.4 | 41% | 63% | –
Ac-LKKLWKLLKKLLKLAG-NH2 [2p] | 3.3 | 20% | 56% | –
LKKLLKLLKKLL[Dap]LAG [2i] | 12 | 39% | 54% | –
LKKLLKWL[Orn]KLLKLAG [3b] | 4.2 | 34% | 52% | –
LKKLLKLL[Orn]KLLKLAG [2d] | 9.1 | 28% | 57% | –
LKKLLKLLKKLL[Dab]LAG [2h] | 2.0 | 24% | 34% | –
Ac-WKKLLKLLKKLLKLAG-NH2 [2n] | 2.4 | 48% | 65% | subnanomolar
Ac-LKKWLKLLKKLLKLAG-NH2 [2o] | 5.5 | 4.6% | 52% | –
LKKLLKLL[Dab]KLLKLAG [2e] | 6.5 | 43% | 57% | –
Ac-LKKLLKLLKKWLKLAG-NH2 [2s] | 5.8 | 27% | 60% | –
LKKLL[Dab]LLKKLL[Dap]LAG [2l] | 13 | 40% | 50% | –
Ac-LKKLLKLLKKLWKLAG-NH2 [2t] | 5.8 | 12% | 58% | –
LKKLLKLL[Dap]KLLKLAG [2f] | 0.6 | 25% | 57% | –
Ac-LKKLLKLWKKLLKLAG-NH2 [2r] | 0.67 | 14% | 59% | –
LKKLLKWL[Orn]KLL[Dap]LAG [3d] | 45 | 32% | 38% | –
LKKLL[Dab]LL[Orn]KLLKLAG [2j] | 6.3 | 49% | 57% | –
LKKLLKLL[Orn]KLLKWAG [3f] | 1.0 | 36% | 58% | –
LKKLLKWLKKLL[Dap]LAG [3c] | 17 | 29% | 36% | –
LKKLL[Dap]LLKKLLKLAG [2c] | 2.4 | 26% | 61% | –
